From ChEMBL document CHEMBL1127729, “Synthesis and pharmacological evaluation of phenylacetamides as sodium-channel blockers” (J Med Chem, 1994) come the findings set out here.

SMILES strings stand for the structures. pIC50: −log10 of the molar value.

For experiment [1], the species on record is Rattus norvegicus. In words: In vitro inhibition of hypoxic-mediated cell injury in Dawley fetal rat brain.
Experiment [2] has as its target Sodium channel protein type 2 subunit alpha (Rattus norvegicus, UniProt P04775). In words: Inhibition of veratridine-induced Na+ influx in chinese hamster ovary cells expressing alpha subunit of rat brain type voltage-gated sodium channel type 2. In kind it is functional. In outline: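 CNaIIA-1 cells (CHO-K1 transfected with rat brain IIA α subunit cDNA) in choline-based KRH buffer, pH 7.4. Compound at 0.01–100 μM final, added with 30 μM veratridine plus α-scorpion venom, 11 min at 37 °C. Cell-retained radioactivity counted after Triton lysis; IC50 determined.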

For experiment [3], the target named is Sodium channel alpha subunits; brain (Types I, II, III) (Rattus norvegicus, UniProt P04775+P04774+P08104). In words: Inhibition of [3H]- batrachotoxin binding to sodium channel in rat neocortical membrane. The class given is cell membranes.
For experiment [4], the species on record is Rattus norvegicus. In words: In vitro inhibition of veratridine induced LDH release in rat embryos. The class given is functional. In outline:
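Rat embryo cortical neuron cultures, 17–18 days old, given compound together with 100 μM veratridine in HEPES saline (pH 7.4) for 10 min. Medium was then replaced by serum-free medium. LDH in medium taken 1 day later, read kinetically as A340 decline of NADH after pyruvate addition at 37 °C.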

Sequence of Sodium channel protein type 2 subunit alpha (P04775 whole entry): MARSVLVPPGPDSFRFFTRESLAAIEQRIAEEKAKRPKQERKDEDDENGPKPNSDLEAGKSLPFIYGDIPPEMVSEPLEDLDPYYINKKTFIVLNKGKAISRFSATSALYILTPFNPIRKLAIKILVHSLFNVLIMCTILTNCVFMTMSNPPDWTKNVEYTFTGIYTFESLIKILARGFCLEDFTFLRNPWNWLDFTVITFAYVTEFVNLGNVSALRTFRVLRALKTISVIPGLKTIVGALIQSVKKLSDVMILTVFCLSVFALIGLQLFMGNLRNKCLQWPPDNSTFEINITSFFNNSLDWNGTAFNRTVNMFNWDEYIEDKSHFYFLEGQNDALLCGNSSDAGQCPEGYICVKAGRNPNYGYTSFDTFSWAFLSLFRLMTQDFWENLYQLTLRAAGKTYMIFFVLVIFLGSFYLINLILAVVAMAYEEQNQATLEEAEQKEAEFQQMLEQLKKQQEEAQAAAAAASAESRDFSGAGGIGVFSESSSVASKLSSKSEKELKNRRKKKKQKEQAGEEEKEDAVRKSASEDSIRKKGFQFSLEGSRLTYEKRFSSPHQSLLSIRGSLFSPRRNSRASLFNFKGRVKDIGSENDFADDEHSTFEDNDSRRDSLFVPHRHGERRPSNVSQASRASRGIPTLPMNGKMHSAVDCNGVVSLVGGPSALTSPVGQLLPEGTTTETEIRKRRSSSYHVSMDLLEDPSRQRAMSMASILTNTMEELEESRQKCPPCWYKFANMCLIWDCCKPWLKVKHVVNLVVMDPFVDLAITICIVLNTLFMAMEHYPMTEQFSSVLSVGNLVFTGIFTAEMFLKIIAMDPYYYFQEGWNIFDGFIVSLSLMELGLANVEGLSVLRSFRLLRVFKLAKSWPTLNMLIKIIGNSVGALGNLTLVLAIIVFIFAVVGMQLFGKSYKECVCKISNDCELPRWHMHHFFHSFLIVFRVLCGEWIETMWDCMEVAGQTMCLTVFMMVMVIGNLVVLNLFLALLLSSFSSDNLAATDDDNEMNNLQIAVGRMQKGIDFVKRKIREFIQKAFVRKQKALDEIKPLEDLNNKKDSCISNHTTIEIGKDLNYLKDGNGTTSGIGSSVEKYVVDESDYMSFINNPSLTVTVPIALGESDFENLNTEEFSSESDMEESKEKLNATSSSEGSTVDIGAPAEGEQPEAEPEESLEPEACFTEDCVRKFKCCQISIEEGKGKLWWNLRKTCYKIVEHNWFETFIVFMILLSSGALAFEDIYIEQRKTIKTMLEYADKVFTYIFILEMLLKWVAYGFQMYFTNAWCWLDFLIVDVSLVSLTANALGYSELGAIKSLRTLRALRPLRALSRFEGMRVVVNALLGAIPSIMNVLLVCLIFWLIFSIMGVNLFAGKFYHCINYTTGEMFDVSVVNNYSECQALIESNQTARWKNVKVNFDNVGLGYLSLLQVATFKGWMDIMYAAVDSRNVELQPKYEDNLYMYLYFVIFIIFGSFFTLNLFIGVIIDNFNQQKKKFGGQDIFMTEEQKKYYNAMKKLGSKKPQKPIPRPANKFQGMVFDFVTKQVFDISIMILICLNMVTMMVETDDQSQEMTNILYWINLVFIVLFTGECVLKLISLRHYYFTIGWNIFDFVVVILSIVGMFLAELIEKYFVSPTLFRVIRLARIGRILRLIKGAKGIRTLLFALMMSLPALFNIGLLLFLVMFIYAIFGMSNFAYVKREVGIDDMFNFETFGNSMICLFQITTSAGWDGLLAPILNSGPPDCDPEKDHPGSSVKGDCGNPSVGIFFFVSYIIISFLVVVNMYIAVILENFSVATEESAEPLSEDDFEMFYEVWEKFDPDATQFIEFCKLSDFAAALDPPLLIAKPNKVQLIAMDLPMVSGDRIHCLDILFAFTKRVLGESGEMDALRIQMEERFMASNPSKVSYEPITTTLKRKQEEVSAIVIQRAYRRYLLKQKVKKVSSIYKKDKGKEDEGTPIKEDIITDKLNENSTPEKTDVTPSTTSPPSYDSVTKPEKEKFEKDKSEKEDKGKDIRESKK

Take `CC1CCCC(C)N1CCCNC(=O)C(c1ccccc1)c1ccccc1` (centres undefined): the negative-log IC50 (pIC50) (commonly the IC50 on a negative log10 scale, so that one unit is a factor of ten) in the experiment listed under Rattus norvegicus [1] was 4.05; in experiment [2] it was 5.57; in the experiment filed under Rattus norvegicus [4] it was 5.30. For the same compound, the Ki – broadly, a dissociation constant, usually derived from enzyme kinetics or from competition with a known ligand – in experiment [3] is 0.26 µM.

As for `CC1CCCC(C)N1CCCN1C(=O)CC(c2ccccc2)(c2ccccc2)C1=O` (centres undefined), the pIC50 in experiment [2] was 5.44. Also, in experiment [3], the Ki was 1 µM.

In the case of `CC1CCCC(C)N1CCCNC(=O)C(c1ccc(Cl)cc1)c1ccc(Cl)cc1` (centres undefined), the negative logarithm of the IC50 (pIC50) in experiment [2] is 5.35. Moreover, the Ki in experiment [3] turned out to be 0.11 µM.

The compound `COc1ccc(C(C(=O)NCCCN2C(C)CCCC2C)c2ccc(OC)c3ccccc23)c2ccccc12` (centres undefined) gave a negative logarithm of the IC50 (pIC50) in experiment [2] of 4.89. The Ki in experiment [3] amounted to 0.24 µM.

For the compound `CC1CCCC(C)N1CCCNC(=O)C1(c2ccccc2)CCCCC1` (centres undefined), the values for the pIC50 (in the experiment listed under Rattus norvegicus [1]; in experiment [2]; in the experiment listed under Rattus norvegicus [4]) were 4.21, 5.37 and 4.92, respectively. Besides, the Ki in experiment [3] stood at 0.38 µM.

`CC1CCCC(C)N1CCCNC(=O)C1c2ccccc2-c2ccccc21` (centres undefined): the pIC50 in the experiment listed under Rattus norvegicus [1] was 4.29; in experiment [2], 4.54; in the experiment filed under Rattus norvegicus [4] it was below 4.52. This compound also came in with a Ki in experiment [3] of 2.3 µM.

For `CC1CCCC(C)N1CCCNC(=O)C(c1ccccc1Cl)c1ccccc1Cl` (centres undefined), the pIC50 is 5.32 in the experiment listed under Rattus norvegicus [1], 5.46 in experiment [2] and 5.22 in the experiment filed under Rattus norvegicus [4]. This compound yielded a Ki in experiment [3] of 0.073 µM.

As for `CC1CCCC(C)N1CCCNC(=O)C(c1ccc(F)cc1)c1ccc(F)cc1` (centres undefined), the pIC50 in experiment [2] was 5.24. Moreover, the Ki in experiment [3] is 0.13 µM.

With `CC1CCCC(C)N1CCCNC(=O)Cc1ccccc1` (centres undefined), the pIC50 in the experiment listed under Rattus norvegicus [1] is below 4.00; in experiment [2], below 4.00; in the experiment filed under Rattus norvegicus [4], below 4.52. Further, the inhibitory constant (Ki) in experiment [3] was 21 µM.

In experiment [2], `COc1ccc(C(C(=O)NCCCN2C(C)CCCC2C)c2ccc(OC)cc2)cc1` (centres undefined) gave a negative-log IC50 (pIC50) of 5.51. In addition, in experiment [3], the Ki came out at 1 µM.

On to `CC1CCCC(C)N1CCCNC(=O)Cc1cccc2ccccc12` (centres undefined), for which the pIC50 in experiment [2] is below 4.00. Besides, the inhibition constant Ki in experiment [3] amounted to 6.9 µM.

On to `CC1CCCC(C)N1CCCNC(=O)C1c2ccccc2Oc2ccccc21` (centres undefined), for which the pIC50 in experiment [2] is 4.89. Also, the Ki in experiment [3] was 0.41 µM.

As to `CC1CCCC(C)N1CCCNC(=O)N(c1ccccc1)c1ccccc1` (centres undefined), the pIC50 in the experiment filed under Rattus norvegicus [1] is below 4.00; in the experiment listed under Rattus norvegicus [4], below 4.52.

`Fc1ccc(C(c2ccc(F)cc2)N2CCN(C/C=C/c3ccccc3)CC2)cc1` [FLUNARIZINE] gave a pIC50 in the experiment filed under Rattus norvegicus [4] of 5.70.

Take `Cc1cccc(C)c1NC(=O)CN1CCN(CCCC(c2ccc(F)cc2)c2ccc(F)cc2)CC1` [LIDOFLAZINE]: in experiment [2], the pIC50 was 5.62. The compound also returned a Ki in experiment [3] of 0.077 µM.
